Publication PMC9091619 (RSC Advances, 2018)
Like-named read-outs stand apart in the source and are kept apart here.

Tests used:
HL-60 (leukemia) cells = experiment: In vitro cytotoxicity, MTT/MTS cell viability assay, HL-60; type: cell-based, human; settings: read-out: IC50 ± SD, HL-60
In short: (§1)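 Human cancer lines from ATCC, grown in RPMI-1640 or DMEM with 10% FBS at 37 °C, 5% CO2. Seeding at 1 × 10^5 cells per mL: adherent cells 12 h before dosing, suspension cells at dosing. 48 h exposure to graded concentrations, in triplicate; cisplatin and paclitaxel as positive controls. MTS added for 4 h at 37 °C, lysis in 20% SDS–50% DMF, OD 490 nm. IC50 by Reed and Muench's method.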

[1] = system: SMMC-7721 (hepatoma cells); experiment: In vitro cytotoxicity, MTT/MTS cell viability assay, SMMC-7721; type: cell-based, human; settings: read-out: IC50 ± SD, SMMC-7721
In short: as §1

[2] = system: A-549 (lung cancer) cells; experiment: In vitro cytotoxicity, MTT/MTS cell viability assay, A-549; type: cell-based, human; settings: read-out: IC50 ± SD, A-549
In short: as §1

[3] = system: MCF-7 (breast cancer) cells; experiment: In vitro cytotoxicity, MTT/MTS cell viability assay, MCF-7; type: cell-based, human; settings: read-out: IC50 ± SD, MCF-7
In short: as §1

[4] = system: SW480 (colon cancer) cells; experiment: In vitro cytotoxicity, MTT/MTS cell viability assay, SW480; type: cell-based, human; settings: read-out: IC50 ± SD, SW480
In short: as §1

[5] = system: five human cancer cell lines (HL-60, SMMC-7721, A-549, MCF-7 and SW480); experiment: Cytotoxicity against the panel of five tested cancer cell lines; type: cell-based; settings: for IC50: Homo sapiens, read-out: IC50 against all the tested cancer cell lines; for cytotoxicity against the tested cancer cell lines (in words): five tested cancer cell lines
In short: as §1

[6] = system: human normal pulmonary epithelial cells (BEAS-2B); experiment: Growth inhibitory effect on normal cells, BEAS-2B; type: cell-based; settings: for IC50: read-out: IC50 ± SD, BEAS-2B

| Compound | IC50 (HL-60 (leukemia) cells; Homo sapiens, HL-60, 48 h) | IC50 ([1]; Homo sapiens, SMMC-7721, 48 h) | IC50 ([2]; Homo sapiens, A549, 48 h) | IC50 ([3]; Homo sapiens, MCF7, 48 h) | IC50 ([4]; Homo sapiens, SW480, 48 h) | IC50 [5] | IC50 ([6]; Homo sapiens, BEAS-2B) | cytotoxicity against the tested cancer cell lines (in words) [5] | toxicity to BEAS-2B cells (in words) ([6]; BEAS-2B normal cells) | IC50 (HL-60 (leukemia) cells; HL-60 cells, 48 h exposure) | IC50 ([2]; A-549 cells, 48 h exposure) | IC50 ([3]; MCF-7 cells, 48 h exposure) | IC50 ([4]; SW480 cells, 48 h exposure) | IC50 ([1]; SMMC-7721 cells, 48 h exposure) | IC50 ([6]; BEAS-2B normal pulmonary epithelial cells) |
| --- | --- | --- | --- | --- | --- | --- | --- | --- | --- | --- | --- | --- | --- | --- | --- |
| COc1c(O)cc2oc3cc(O)c(CC=C(C)C)c(O)c3c(=O)c2c1CC1OC1(C)C (stereo not drawn) [Compound 2l, 1-((3,3-Dimethyloxiran-2-yl)methyl)-3,6,8-trihydroxy-2-methoxy-7-(3-methylbut-2-en-1-yl)-9H-xanthen-9-one] | > 40 µM | > 40 µM | > 40 µM | > 40 µM | > 40 µM | > 40 µM | – | – | – | – | – | – | – | – | – |
| COc1cccc2c1C(=O)c1c(O)c3c(c(O)c1C2=O)C[C@@](O)(C(=O)CO)C[C@@H]3O[C@H]1C[C@H](N)[C@H](O)[C@H](C)O1 [ADM, Adriamycin, reference compound] | 0.14 µM | 0.9 ± 0.03 µM | 0.3 ± 0.01 µM | 0.9 ± 0.02 µM | 0.11 ± 0.01 µM | – | > 40 µM | – | – | – | – | – | – | – | – |
| COc1c(O)cc2oc3cc(O)c(CC(O)C(C)(C)O)c(O)c3c(=O)c2c1CC=C(C)C (stereo not drawn) [Compound 2a, 1,3,6-Trihydroxy-2-(2,3-dihydroxy-3-methylbutyl)-7-methoxy-8-(3-methyl-2-butenyl)xanthone] | 18.2 ± 0.48 µM | 23.4 ± 1.29 µM | 19.8 ± 1.42 µM | 23.7 ± 0.64 µM | > 40 µM | – | 18.3 ± 0.51 µM | slightly decreased activity or comparative activity | – | – | – | – | – | – | – |
| COc1c(O)cc2oc3cc(O)c(CC=C(C)C)c(O)c3c(=O)c2c1CC(O)C(C)(C)O (stereo not drawn) [Compound 2b, 1,3,6-Trihydroxy-2-(3-methyl-2-butenyl)-7-methoxy-8-(2,3-dihydroxy-3-methylbutyl)xanthone] | > 40 µM | > 40 µM | > 40 µM | > 40 µM | > 40 µM | > 40 µM | – | – | – | – | – | – | – | – | – |
| COc1cc2oc3cc(OC)c(OC)c(CC=C(C)C)c3c(=O)c2c(OC)c1CC(OC)C(C)(C)OC (stereo not drawn) [Compound 2i, 2-(2,3-Dimethoxy-3-methylbutyl)-1,3,6,7-tetramethoxy-8-(3-methylbut-2-en-1-yl)-9H-xanthen-9-one] | > 40 µM | > 40 µM | > 40 µM | > 40 µM | > 40 µM | – | – | disappearance of cytotoxicity | – | – | – | – | – | – | – |
| COc1c(O)cc2oc3cc(O)c(CCC(C)C)c(O)c3c(=O)c2c1CC(O)C(C)(C)O (stereo not drawn) [Compound 2e, 1,3,6-Trihydroxy-2-isopentyl-7-methoxy-8-(2,3-dihydroxy-3-methylbutyl)-9H-xanthen-9-one] | 18.7 ± 0.23 µM | > 40 µM | > 40 µM | > 40 µM | > 40 µM | – | > 40 µM | – | non-cytotoxic | – | – | – | – | – | – |
| COc1c(O)cc2oc3cc(O)c(CC(O)C(C)(C)O)c(O)c3c(=O)c2c1CCC(C)C (stereo not drawn) [Compound 2d, 1,3,6-Trihydroxy-2-(2,3-dihydroxy-3-methylbutyl)-7-methoxy-8-isopentyl-9H-xanthen-9-one] | 21.6 ± 2.41 µM | 26.9 ± 3.75 µM | 36 ± 0.99 µM | > 40 µM | > 40 µM | – | > 40 µM | slightly decreased activity or comparative activity | – | – | – | – | – | – | – |
| COc1cc2oc3cc(OC)c(OC)c(CCC(C)C)c3c(=O)c2c(OC)c1CC(OC)C(C)(C)OC (stereo not drawn) [Compound 2j, 2-(2,3-Dimethoxy-3-methylbutyl)-8-isopentyl-1,3,6,7-tetramethoxy-9H-xanthen-9-one] | > 40 µM | > 40 µM | > 40 µM | > 40 µM | > 40 µM | – | – | disappearance of cytotoxicity | – | – | – | – | – | – | – |
| Mangostanin [Compound 2m] | – | – | – | – | – | – | – | slightly decreased activity or comparative activity | – | > 40 µM | > 40 µM | > 40 µM | > 40 µM | – | – |
| O=c1c2ccc(O)cc2oc2cc(O)cc(O)c12 [Compound 2u, 1,3,6-Trihydroxy-9H-xanthen-9-one] | > 40 µM | > 40 µM | > 40 µM | > 40 µM | > 40 µM | – | – | – | – | – | – | – | – | – | – |
| COc1c(O)cc2oc3cc(O)c(CC(O)C(C)(C)O)c(O)c3c(=O)c2c1CC(O)C(C)(C)O (stereo not drawn) [Compound 2c, 1,3,6-Trihydroxy-7-methoxy-2,8-bis(2,3-dihydroxy-3-methylbutyl)-9H-xanthen-9-one] | > 40 µM | > 40 µM | > 40 µM | > 40 µM | > 40 µM | > 40 µM | – | completely disappeared | – | – | – | – | – | – | – |
| COc1c(O)cc2oc3cc(O)c(CCC(C)(C)O)c(O)c3c(=O)c2c1CC=C(C)C [Compound 2n, 1,3,6-Trihydroxy-2-(3-hydroxy-3-methylbutyl)-7-methoxy-8-(3-methylbut-2-en-1-yl)-9H-xanthen-9-one] | 14.4 ± 0.05 µM | 26.3 ± 1.04 µM | 17 ± 0.77 µM | 24.6 ± 0.47 µM | 22.7 ± 2.35 µM | – | 29.3 ± 1.02 µM | slightly decreased activity or comparative activity | – | – | – | – | – | – | – |
| N.N.[Cl][Pt][Cl] [DDP, Cisplatin, reference compound] | – | – | – | – | – | – | – | – | – | 3.19 ± 0.18 µM | 13.8 ± 0.74 µM | 28.4 ± 3.71 µM | 14.8 ± 2.15 µM | 18 ± 0.49 µM | > 40 µM |
